Measured values reported in ChEMBL document CHEMBL1138680, “Phenoxyphenyl pyridines as novel state-dependent, high-potency sodium channel inhibitors” (J Med Chem, 2004).

Assays:
[1] = Ratio between Kr to Ki; type: functional
[2] = biological target: Sodium channel protein type 2 subunit alpha (Rattus norvegicus) (UniProt P04775); assay: Dissociation constant for binding to inactivated state of rat brain NaIIa (rNav1.2) -B2 cell line stably expressed in HEK293 Cells
[3] = biological target: Sodium channel protein type 2 subunit alpha, Nav1.2 (Rattus norvegicus) (UniProt P04775); assay: Dissociation constant for binding to resting state of rat brain NaIIa (rNav1.2) -B2 cell line stably expressed in HEK293 Cells
[4] = species on record: Rattus norvegicus; assay: Inhibition of native TTX-R sodium currents in acutely dissociated rat dorsal root ganglion (DRG); type: functional
Summary of the method: (§1)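 Acutely dissociated neurons from newborn Sprague Dawley rat pups were plated on poly-D-lysine and recorded for up to two weeks. The HEK-293 fractional-response protocol was used, but with a 1-s depolarizing prepulse and a 5-ms hyperpolarizing gap. Fractional responses were collected at three or more concentrations per drug. Ki came from a logistic fit of the partial concentration–inhibition curves.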

[5] = species on record: Rattus norvegicus; assay: Inhibition of native TTX-S sodium currents in acutely dissociated rat dorsal root ganglion (DRG); type: functional; summary of the method: as §1

SMILES: COc1cc(C(N)=O)nc(-c2ccc(Oc3ccc(F)cc3)cc2)c1
- Ratio [1]: 24
- Ki [2]: 360 nM
- kR [3]: 87.7 µM

SMILES: NC(=O)c1cc(N2CCOCC2)cc(-c2ccc(Oc3ccc(F)cc3)cc2)n1
- Ratio [1]: 94
- Inhibition activity [4]: 0.1 µM
- Inhibition activity [5]: 0.06 µM
- Ki [2]: 120 nM
- kR [3]: 11.6 µM

SMILES: NC(=O)c1ccnc(-c2ccc(Oc3ccc(F)cc3)cc2)c1
- Ki [2]: 2640 nM

SMILES: COc1cc(C(=O)NCCN(C)C)nc(-c2ccc(Oc3ccc(F)cc3)cc2)c1
- Ratio [1]: 90
- Inhibition activity [4]: 1.56 µM
- Inhibition activity [5]: 0.18 µM
- Ki [2]: 250 nM
- kR [3]: 23 µM

SMILES: Cc1cc(N(C)C)cc(-c2ccc(Oc3ccc(F)cc3)cc2)n1
- Ratio [1]: 122
- Inhibition activity [4]: 0.34 µM
- Inhibition activity [5]: 0.53 µM
- Ki [2]: 386 nM
- kR [3]: 47.1 µM

SMILES: Cc1cc(OCCN2CCCCC2)cc(-c2ccc(Oc3ccc(F)cc3)cc2)n1
- Ratio [1]: 362
- Inhibition activity [4]: 0.08 µM
- Inhibition activity [5]: 0.14 µM
- Ki [2]: 170 nM
- kR [3]: 63.4 µM

SMILES: NC(=O)c1cccc(-c2ccc(Oc3ccc(F)cc3)cc2)n1
- Ratio [1]: 252
- Inhibition activity [4]: 0.27 µM
- Inhibition activity [5]: 0.1 µM
- Ki [2]: 90 nM
- kR [3]: 24.2 µM

SMILES: NC(=O)c1cccnc1-c1ccc(Oc2ccc(F)cc2)cc1
- Ratio [1]: 5
- Ki [2]: 13400 nM
- kR [3]: 63.7 µM

SMILES: Nc1nnc(-c2cccc(Cl)c2Cl)c(N)n1 [LAMOTRIGINE]
- Inhibition activity [4]: 103 µM
- Inhibition activity [5]: 38.4 µM

SMILES: NC(=O)N/N=C/c1ccc(Oc2ccc(F)cc2)cc1
- Ratio [1]: 100
- Inhibition activity [4]: 0.26 µM
- Inhibition activity [5]: 0.25 µM
- Ki [2]: 350 nM
- kR [3]: 34 µM

SMILES: O=C(NCCN1CCCCC1)c1cccc(-c2ccc(Oc3ccc(F)cc3)cc2)n1
- Ratio [1]: 154
- Inhibition activity [4]: 0.06 µM
- Ki [2]: 20 nM
- kR [3]: 4.3 µM

SMILES: NC(=O)N1c2ccccc2C=Cc2ccccc21 [CARBAMAZEPINE]
- Inhibition activity [4]: 111 µM
- Inhibition activity [5]: 28 µM

SMILES: NC(=O)c1ccc(-c2ccc(Oc3ccc(F)cc3)cc2)nc1
- Ki [2]: 3750 nM

SMILES: O=C(NCCN1CCCCC1)c1cncc(-c2ccc(Oc3ccc(F)cc3)cc2)c1
- Ratio [1]: 68
- Ki [2]: 150 nM
- kR [3]: 10.5 µM

SMILES: O=C(NCCN1CCCCC1)c1ccc(-c2ccc(Oc3ccc(F)cc3)cc2)nc1
- Ratio [1]: 180
- Inhibition activity [4]: 1.56 µM
- Inhibition activity [5]: 1 µM
- Ki [2]: 590 nM
- kR [3]: 107 µM
